Bioassay records: PubChem, several laboratories
N-glyco inh: increase of ERlucT glycosylation luciferase signal, primary screen, N-linked glycosylation inhibitor project, D54 ERlucT cells, luminescence, set 2; D54 ERlucT glycosylation luciferase reporter, 24 h; percent of 100 nM tunicamycin response; reporter increase, % at 12.5 µM; 360,000 compounds, 0.23% hits; AID 588692, 2011;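 active means mean luciferase reporter signal, scaled so untreated is 0 and the glycosylation-blocking control 100, at or above a set limit in every replicate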;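 further: luciferase carries N-glycosylation sites so blocking glycosylation raises the light; 0% = median of neutral control wells and 100% = median of 100 nM tunicamycin wells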
T cell HTS: modulators of CD8 T cell-vesicle binding, primary screen, mouse 2C CD8+ T cells, flow cytometry | 2C CD8+ T cell-vesicle binding; hits give low values | response (vesicle binding), % at 7 µM | 330,000 compounds, 0.068% hits | AID 2052, 2009;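 active means response, share of CD8 T cells binding vesicles, and their 90th percentile fluorescence all below set limits, cut at about 80% in these data, passing the limit was not always enough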;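 further: values below 100% mean blocked vesicle binding to the CD8+ T cells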
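incubation = binding step 1.5 h, 37 °C, antibody labelling 20 min, ice | test system = 2C mouse CD8+ T cells | read-out basis = percent CD8+ FL2 mean versus row control | controls = Peptide-free naked vesicles (low) and QL9 vesicles with 0.7% DMSO vehicle (high) | detection = flow cytometry of vesicle-bound cells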
ALR H2O2 inh: inhibitors of human ALR sulfhydryl oxidase, primary screen, biochemical, H2O2 detection, HRP-luminol luminescence, single point; purified ALR, DTT oxidation; inhibition, % (concentration not given with the values); 290,000 compounds, 3.8% hits; AID 485317, 2010;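 active means mean replicate inhibition above about 79%, with every replicate also reaching it, limit read from the data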
Target sequence (P55789 whole entry, looked up): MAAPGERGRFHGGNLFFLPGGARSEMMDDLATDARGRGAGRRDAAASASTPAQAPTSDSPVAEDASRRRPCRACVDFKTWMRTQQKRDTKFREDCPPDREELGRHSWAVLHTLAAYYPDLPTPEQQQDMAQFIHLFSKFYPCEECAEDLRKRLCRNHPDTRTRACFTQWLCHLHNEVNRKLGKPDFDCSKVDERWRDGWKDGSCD
Active calls of the source: *; x = no result given. The full list was thinned out, with hits kept by preference.

SMILES | N-glyco inh | T cell HTS | ALR H2O2 inh
C(=NC1CCCCC1)c1c[nH]c2ccccc12 | 0 | x | x
Cc1cc(OC(C)C(=O)NCC(O)c2ccccc2)c2c3c(c(=O)oc2c1)CCC3 (configuration not stated) | 2 | 179 | -3
Cc1cc(/C=C2\C(=O)NC(=O)N(c3ccc(F)cc3)C2=O)c(C)n1-c1ccc(C(=O)O)cc1 | 3 | 188 | 98*
COC[C@H]1OC(=O)c2coc3c2[C@@]1(C)C1=C(C3=O)[C@@H]2CCC(=O)[C@@]2(C)C[C@H]1OC(C)=O | 3 | x | x
Cc1cc(/C=C2\C(=O)NC(=O)N(c3cccc(F)c3)C2=O)c(C)n1-c1ccc(C(=O)O)c(Cl)c1 | 2 | 369 | 45
Cc1ccc(/C=C2/C(=O)NC(=O)N(CC3CCCO3)C2=O)s1 (configuration not stated) | 5 | 295 | 97*
O=C1NCN(c2ccccc2)C12CCN(C(c1cccc3ccccc13)c1nnnn1C1CCCC1)CC2 (configuration not stated) | -3 | x | x
